Experimental data from ChEMBL document CHEMBL4229360, “Antimalarial agents against both sexual and asexual parasites stages: structure-activity relationships and biological studies of the Malaria Box compound 1-[5-(4-bromo-2-chlorophenyl)furan-2-yl]-N-[(piperidin-4-yl)methyl]methanamine (MMV019918) and analogues” (Eur J Med Chem, 2018).

Legend:
Plasmodium falciparum [1] = assay: Antiplasmodial activity against chloroquine-sensitive Plasmodium falciparum D10 after 72 hrs by lactate dehydrogenase assay; format: functional, organism-based; details: D10, 72 h
Procedure, shortened: (§1)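 Asynchronous blood-stage cultures at 1–1.5% parasitemia and 1% final hematocrit in human A+ RBCs, RPMI 1640 with 1% AlbuMax, hypoxanthine, HEPES and glutamine. Serial dilutions from DMSO stocks, final DMSO <1%. Incubated 72 h at 37 °C under 1% O₂/5% CO₂. IC50 is the mean of ≥3 experiments in duplicate.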

[2] = Cytotoxicity against mouse NIH/3T3 cells after 24 hrs by neutral red uptake assay; format: cell-based, NIH3T3; details: read-out: TC50
Procedure, shortened: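 NIH3T3 cells exposed for 24 h; viability by neutral red uptake. Mean of three experiments, six replicates each.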

Plasmodium falciparum [3] = assay: Antiplasmodial activity against chloroquine-resistant Plasmodium falciparum W2 after 72 hrs by lactate dehydrogenase assay; format: functional, organism-based; details: W2, 72 h; procedure, shortened: as §1
Plasmodium falciparum [4] = assay: Gametocytocidal activity against Plasmodium falciparum 3D7 elo1-pfs16-CBG99 late-stage (4 to 5) gametocytes assessed as inhibition of parasite viability after 72 hrs by luciferase reporter assay; format: functional, organism-based; details: 3D7 elo1-pfs16-CBG99, 72 h
Procedure, shortened: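 Transgenic 3D7elo1-pfs16-CBG99 gametocytes express CBG99 luciferase from the pfs16 promoter. Stage IV–V gametocytes (Giemsa-checked) were exposed at day 8–10 after NAG addition to serial dilutions in complete medium for 72 h. Samples at 2% haematocrit were then mixed 1:1 with D-luciferin (1 mM, pH 5.5 citrate) for 10 min and luminescence was read. IC50 came from non-linear regression, mean of ≥3 experiments in duplicate.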

[5] = biological target: T1, Phosphoethanolamine N-methyltransferase (Plasmodium falciparum) (UniProt Q8IDQ9); assay: Inhibition of plasmodium falciparum phosphoethanolamine N-methyltransferase expressed in Escherichia coli assessed as remaining enzyme activity at 100 uM using phosphoethanolamine as substrate and [methyl-14C] SAM by radiochemical assay
T1 sequence (whole entry): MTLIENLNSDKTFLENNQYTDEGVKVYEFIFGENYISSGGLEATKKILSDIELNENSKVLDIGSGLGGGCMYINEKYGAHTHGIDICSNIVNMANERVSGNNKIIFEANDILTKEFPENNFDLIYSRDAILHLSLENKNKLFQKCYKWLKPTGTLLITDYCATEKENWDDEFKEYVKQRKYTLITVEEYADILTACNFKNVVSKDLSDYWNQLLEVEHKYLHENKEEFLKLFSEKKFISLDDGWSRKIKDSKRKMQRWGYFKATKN
Procedure, shortened: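 Recombinant PfPMT purified from E. coli, 2 μg per 100 μL reaction. Buffer 0.1 M HEPES-KOH pH 8.0, 2 mM Na2EDTA, 10% glycerol, 5% DMSO, with 30 μM SAM (100 nCi [methyl-14C]SAM) and 55 μM phosphoethanolamine; radiochemical read-out.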

[6] = Cardiotoxicity in Langendorff perfused Wistar rat heart assessed as frequency of heart rate at 10 uM by electrocardiography (reference value: 247.05 to 275.90 bpm); format: toxicity, tissue-based
[7] = Cardiotoxicity in Langendorff perfused Wistar rat heart assessed as QRS interval time at 10 uM by electrocardiography (reference value: 13.31 to 14.35 milliseconds); format: toxicity, tissue-based
[8] = Cardiotoxicity in Langendorff perfused Wistar rat heart assessed as cycle length interval time at 3 uM by electrocardiography (reference value: 217.15 to 242.23 milliseconds); format: toxicity, tissue-based
Plasmodium falciparum [9] = assay: Antiplasmodial activity against gametocytes of Plasmodium falciparum NF54 infected in Anopheles stephensi mosquitoes after 24 hrs by standard membrane feeding assay; format: functional, organism-based; details: NF54, 24 h
[10] = Cardiotoxicity in Langendorff perfused Wistar rat heart assessed as cycle length interval time at 0.1 uM by electrocardiography (reference value: 217.15 to 242.23 milliseconds); format: toxicity, tissue-based
CaV1.2 channel = CaV1.2 channel (Rattus norvegicus, UniProt P22002); assay: Inhibition of CaV1.2 channel in rat tail artery myocytes assessed as reduction in Ba2+ current at 10 uM at -50 mV holding potential by whole-cell patch-clamp assay; format: cell-based
Procedure, shortened: (§2)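 Freshly isolated rat tail artery smooth muscle cells (collagenase digestion), whole-cell patch clamp at 20–22 °C. External solution: 5 mM Ba2+, 30 mM TEA; Cs+-based internal solution, pH 7.4. Currents from 250-ms pulses to 0 mV from Vh −50 mV at 0.067 Hz, after 7–10 min stabilisation. Leak corrected with 10 μM nifedipine. Peak current as % of control; n = 3–6 cells from ≥3 animals.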

[11] = Cardiotoxicity in Langendorff perfused Wistar rat heart assessed as QRS interval time at 0.1 uM by electrocardiography (reference value: 13.31 to 14.35 milliseconds); format: toxicity, tissue-based
[12] = Cardiotoxicity in Langendorff perfused Wistar rat heart assessed as QTc interval time at 0.1 uM by electrocardiography (reference value: 76.45 to 80.07 milliseconds); format: toxicity, tissue-based
[13] = Cardiotoxicity in Langendorff perfused Wistar rat heart assessed as PQ interval time at 1 uM by electrocardiography (reference value: 41.13 to 42.63 milliseconds); format: toxicity, tissue-based
[14] = biological target: Voltage-dependent L-type calcium channel subunit alpha-1C (Rattus norvegicus, UniProt P22002); assay: Inhibition of CaV1.2 channel in rat tail artery myocytes assessed as reduction in Ba2+ current at -50 mV holding potential by whole-cell patch-clamp assay; format: cell-based; details: rat; procedure, shortened: as §2
[15] = Cardiotoxicity in Langendorff perfused Wistar rat heart assessed as frequency of heart rate at 1 uM by electrocardiography (reference value: 247.05 to 275.90 bpm); format: toxicity, tissue-based
[16] = Cardiotoxicity in Langendorff perfused Wistar rat heart assessed as cycle length interval time at 10 uM by electrocardiography (reference value: 217.15 to 242.23 milliseconds); format: toxicity, tissue-based
[17] = Cardiotoxicity in Langendorff perfused Wistar rat heart assessed as frequency of heart rate at 3 uM by electrocardiography (reference value: 247.05 to 275.90 bpm); format: toxicity, tissue-based
[18] = Cardiotoxicity in Langendorff perfused Wistar rat heart assessed as PQ interval time at 3 uM by electrocardiography (reference value: 41.13 to 42.63 milliseconds); format: toxicity, tissue-based
hERG (KCNH2) = hERG (KCNH2) (Homo sapiens, UniProt Q12809); assay: Inhibition of human ERG at 50 uM
Plasmodium falciparum [19] = assay: Antiplasmodial activity against Plasmodium falciparum sexual stage forms; format: functional, organism-based
[20] = Cardiotoxicity in Langendorff perfused Wistar rat heart assessed as reduction of left ventricular pressure; format: toxicity, tissue-based
[21] = Cardiotoxicity in Langendorff perfused Wistar rat heart assessed as QTc interval time at 1 uM by electrocardiography (reference value: 76.45 to 80.07 milliseconds); format: toxicity, tissue-based
[22] = Cardiotoxicity in Langendorff perfused Wistar rat heart assessed as QRS interval time at 1 uM by electrocardiography (reference value: 13.31 to 14.35 milliseconds); format: toxicity, tissue-based
Plasmodium falciparum [23] = assay: Antiplasmodial activity against Plasmodium falciparum asexual stage forms; format: functional, organism-based
[24] = Cardiotoxicity in Langendorff perfused Wistar rat heart assessed as QRS interval time at 3 uM by electrocardiography (reference value: 13.31 to 14.35 milliseconds); format: toxicity, tissue-based
[25] = Cardiotoxicity in Langendorff perfused Wistar rat heart assessed as PQ interval time at 0.1 uM by electrocardiography (reference value: 41.13 to 42.63 milliseconds); format: toxicity, tissue-based
[26] = Cardiotoxicity in Langendorff perfused Wistar rat heart assessed as QTc interval time at 3 uM by electrocardiography (reference value: 76.45 to 80.07 milliseconds); format: toxicity, tissue-based
[27] = Cardiotoxicity in Langendorff perfused Wistar rat heart assessed as coronary perfusion pressure at 0.1 to 10 uM; format: toxicity, tissue-based
[28] = Cardiotoxicity in Langendorff perfused Wistar rat heart assessed as PQ interval time at 10 uM by electrocardiography (reference value: 41.13 to 42.63 milliseconds); format: toxicity, tissue-based
[29] = Cardiotoxicity in Langendorff perfused Wistar rat heart assessed as QTc interval time at 10 uM by electrocardiography (reference value: 76.45 to 80.07 milliseconds); format: toxicity, tissue-based
[30] = Cardiotoxicity in Langendorff perfused Wistar rat heart assessed as cycle length interval time at 1 uM by electrocardiography (reference value: 217.15 to 242.23 milliseconds); format: toxicity, tissue-based
[31] = Cardiotoxicity in Langendorff perfused Wistar rat heart assessed as frequency of heart rate at 0.1 uM by electrocardiography (reference value: 247.05 to 275.90 bpm); format: toxicity, tissue-based
Plasmodium falciparum [32] = assay: Gametocytocidal activity against Plasmodium falciparum late stage gametocytes; format: functional, organism-based
Plasmodium falciparum [33] = assay: Antiplasmodial activity against asexual blood stage Plasmodium falciparum NF54 after 72 hrs by SYBR green-based fluorometric analysis; format: functional, organism-based; details: NF54, 72 h
Procedure, shortened: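 Asexual NF54 seeded at 0.83% parasitaemia, 1.5% haematocrit, in RPMI1640 with 10% human serum. Serial dilutions, final DMSO 0.1%. Incubated 72 h at 37 °C under 3% O2, 4% CO2, then read by SYBR Green fluorescence.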

Plasmodium falciparum [34] = assay: Gametocytocidal activity against Plasmodium falciparum NF54 HGL gametocytes assessed as inhibition of parasite viability after 72 hrs by ONE-Glo reagent based luminescence assay; format: functional, organism-based
Procedure, shortened: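 NF54 gametocytes raised in 5% haematocrit RPMI1640/10% human serum, with 50 mM NAG on days 4–9. Mainly stage IV gametocytes isolated on day 11 by Percoll gradient and seeded at 5000 cells/well, final DMSO 0.1%. Incubated 72 h at 37 °C, 3% O2, 4% CO2; viability by ONE-Glo luminescence.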

CaV1.2 channel, sequence (P22002 whole entry): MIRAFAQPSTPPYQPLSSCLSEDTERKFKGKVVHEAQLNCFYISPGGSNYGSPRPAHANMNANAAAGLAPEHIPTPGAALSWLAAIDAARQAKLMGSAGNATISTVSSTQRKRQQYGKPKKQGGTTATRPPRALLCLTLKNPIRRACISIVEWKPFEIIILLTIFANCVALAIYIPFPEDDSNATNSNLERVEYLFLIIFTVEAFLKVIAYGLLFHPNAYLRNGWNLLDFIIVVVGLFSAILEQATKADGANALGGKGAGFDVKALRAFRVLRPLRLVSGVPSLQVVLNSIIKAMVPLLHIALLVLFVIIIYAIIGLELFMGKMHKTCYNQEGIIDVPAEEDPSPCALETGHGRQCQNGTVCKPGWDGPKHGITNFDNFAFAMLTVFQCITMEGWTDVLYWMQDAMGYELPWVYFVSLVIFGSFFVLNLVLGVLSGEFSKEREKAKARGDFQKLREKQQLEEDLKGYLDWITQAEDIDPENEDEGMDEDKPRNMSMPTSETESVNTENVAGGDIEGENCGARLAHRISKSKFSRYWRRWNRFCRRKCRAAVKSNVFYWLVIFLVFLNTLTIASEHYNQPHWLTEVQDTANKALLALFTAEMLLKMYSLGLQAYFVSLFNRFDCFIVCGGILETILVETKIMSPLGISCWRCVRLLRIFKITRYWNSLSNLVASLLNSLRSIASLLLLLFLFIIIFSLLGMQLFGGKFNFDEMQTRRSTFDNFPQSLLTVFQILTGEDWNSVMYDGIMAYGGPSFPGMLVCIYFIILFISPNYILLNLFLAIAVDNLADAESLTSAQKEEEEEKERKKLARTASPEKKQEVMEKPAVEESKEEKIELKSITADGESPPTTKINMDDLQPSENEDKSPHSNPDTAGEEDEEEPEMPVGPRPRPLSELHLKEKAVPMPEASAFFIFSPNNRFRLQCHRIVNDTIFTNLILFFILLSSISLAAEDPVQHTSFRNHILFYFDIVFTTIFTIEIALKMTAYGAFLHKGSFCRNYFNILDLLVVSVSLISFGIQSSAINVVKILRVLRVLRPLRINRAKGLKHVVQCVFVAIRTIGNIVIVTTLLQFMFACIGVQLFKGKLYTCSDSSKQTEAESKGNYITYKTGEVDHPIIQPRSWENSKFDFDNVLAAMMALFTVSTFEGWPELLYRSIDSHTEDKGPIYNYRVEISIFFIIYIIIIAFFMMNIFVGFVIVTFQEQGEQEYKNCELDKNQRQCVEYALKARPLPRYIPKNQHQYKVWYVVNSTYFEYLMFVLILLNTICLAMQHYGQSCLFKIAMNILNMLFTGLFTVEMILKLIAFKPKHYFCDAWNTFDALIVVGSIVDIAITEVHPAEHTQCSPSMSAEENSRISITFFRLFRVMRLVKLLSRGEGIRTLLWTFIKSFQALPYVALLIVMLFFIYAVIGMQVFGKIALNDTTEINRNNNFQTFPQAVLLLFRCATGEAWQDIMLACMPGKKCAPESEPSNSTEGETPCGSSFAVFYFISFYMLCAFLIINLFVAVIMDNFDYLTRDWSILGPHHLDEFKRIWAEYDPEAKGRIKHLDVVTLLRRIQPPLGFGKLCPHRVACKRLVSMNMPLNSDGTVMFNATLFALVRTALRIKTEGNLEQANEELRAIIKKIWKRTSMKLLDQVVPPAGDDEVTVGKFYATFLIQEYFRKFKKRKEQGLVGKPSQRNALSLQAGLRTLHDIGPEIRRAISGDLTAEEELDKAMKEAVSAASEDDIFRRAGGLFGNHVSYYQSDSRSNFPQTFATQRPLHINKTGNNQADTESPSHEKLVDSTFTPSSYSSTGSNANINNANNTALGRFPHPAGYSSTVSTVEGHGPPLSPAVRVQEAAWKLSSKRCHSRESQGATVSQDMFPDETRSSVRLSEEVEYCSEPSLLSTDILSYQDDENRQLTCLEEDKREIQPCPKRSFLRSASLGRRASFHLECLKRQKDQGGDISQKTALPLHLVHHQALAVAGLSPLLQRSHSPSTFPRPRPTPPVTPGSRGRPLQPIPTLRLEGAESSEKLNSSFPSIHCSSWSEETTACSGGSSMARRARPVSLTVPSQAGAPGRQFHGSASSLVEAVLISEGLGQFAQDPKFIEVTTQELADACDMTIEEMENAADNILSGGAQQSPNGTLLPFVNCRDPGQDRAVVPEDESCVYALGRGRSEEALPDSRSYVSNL
Voltage-dependent L-type calcium channel subunit alpha-1C, sequence (P22002 whole entry, the tested form may be a part): as the sequence (P22002 whole entry) above
hERG (KCNH2), sequence (Q12809 whole entry): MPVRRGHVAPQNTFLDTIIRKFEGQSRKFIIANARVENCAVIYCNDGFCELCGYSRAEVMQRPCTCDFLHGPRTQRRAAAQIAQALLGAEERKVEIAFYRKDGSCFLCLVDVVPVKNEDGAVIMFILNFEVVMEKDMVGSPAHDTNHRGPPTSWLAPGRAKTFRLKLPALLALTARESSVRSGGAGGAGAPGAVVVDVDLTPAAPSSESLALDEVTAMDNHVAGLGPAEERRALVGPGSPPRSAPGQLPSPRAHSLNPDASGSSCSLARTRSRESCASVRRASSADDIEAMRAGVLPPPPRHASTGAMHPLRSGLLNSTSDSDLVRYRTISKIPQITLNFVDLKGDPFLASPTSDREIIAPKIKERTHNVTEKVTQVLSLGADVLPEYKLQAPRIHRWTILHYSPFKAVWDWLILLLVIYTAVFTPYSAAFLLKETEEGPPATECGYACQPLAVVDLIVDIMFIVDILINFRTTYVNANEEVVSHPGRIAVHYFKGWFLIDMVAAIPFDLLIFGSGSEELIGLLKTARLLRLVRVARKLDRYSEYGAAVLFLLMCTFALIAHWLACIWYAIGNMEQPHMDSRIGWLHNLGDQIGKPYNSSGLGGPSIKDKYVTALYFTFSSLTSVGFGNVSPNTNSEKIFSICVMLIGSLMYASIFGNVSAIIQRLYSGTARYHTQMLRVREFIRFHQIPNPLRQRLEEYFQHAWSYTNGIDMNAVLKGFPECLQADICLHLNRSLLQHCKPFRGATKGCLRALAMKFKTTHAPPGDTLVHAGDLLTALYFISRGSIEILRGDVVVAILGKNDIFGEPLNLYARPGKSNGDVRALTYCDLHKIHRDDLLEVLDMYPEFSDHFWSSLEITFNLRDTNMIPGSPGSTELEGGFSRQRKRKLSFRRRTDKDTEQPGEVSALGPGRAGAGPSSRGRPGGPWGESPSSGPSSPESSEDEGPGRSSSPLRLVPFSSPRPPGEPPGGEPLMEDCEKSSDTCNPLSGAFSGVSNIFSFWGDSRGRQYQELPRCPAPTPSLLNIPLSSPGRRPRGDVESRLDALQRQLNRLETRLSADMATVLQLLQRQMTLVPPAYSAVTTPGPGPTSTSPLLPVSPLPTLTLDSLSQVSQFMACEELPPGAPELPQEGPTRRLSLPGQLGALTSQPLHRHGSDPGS

## Clc1cc(-c2ccccc2)ccc1-c1ccc(CNCC2CCNCC2)o1
Plasmodium falciparum [1]
  IC50: 1000 nM
[2]
  CC50 at 24 h: 5000 nM
Plasmodium falciparum [3]
  IC50: 3000 nM
Plasmodium falciparum [4]
  IC50: 1400 nM

## Clc1ccc(-c2ccc(CNCC3CCNCC3)o2)c(Br)c1
Plasmodium falciparum [1]
  IC50: 510 nM
[2]
  CC50 at 24 h: < 5000 nM
Plasmodium falciparum [3]
  IC50: 1870 nM
Plasmodium falciparum [4]
  IC50: 1100 nM

## Clc1ccc(-c2nnc(CNCC3CCNCC3)o2)c(Br)c1
Plasmodium falciparum [1]
  IC50: > 13000 nM
Plasmodium falciparum [3]
  IC50: 7900 nM
Plasmodium falciparum [4]
  IC50: > 26000 nM

## N#Cc1ccc(-c2ccc(CNCC3CCNCC3)o2)cc1
Plasmodium falciparum [1]
  IC50: 1100 nM
[5]
  Activity: 73.2%
Plasmodium falciparum [3]
  IC50: 6300 nM
Plasmodium falciparum [4]
  IC50: 18400 nM

## FC(F)(F)c1ccc(-c2ccc(CNCC3CCNCC3)o2)cc1
Plasmodium falciparum [1]
  IC50: 410 nM
[2]
  CC50 at 24 h: 50000 nM
Plasmodium falciparum [3]
  IC50: 1500 nM
Plasmodium falciparum [4]
  IC50: 1900 nM

## Clc1cc(Br)ccc1-c1ccc(CNCC2CCNCC2)o1
[6]
  Activity: 222.74 bpm
[7]
  Time: 23.75 ms
[8]
  Time: 233.9 ms
Plasmodium falciparum [1]
  IC50: 770 nM
Plasmodium falciparum [9]
  EC50: 70 nM
[5]
  Activity: 92%
[10]
  Time: 235.08 ms
CaV1.2 channel
  inhibition at 10 µM: 57%
[11]
  Time: 14.25 ms
[12]
  Time: 81.51 ms
[13]
  Time: 42.5 ms
[14]
  inhibition (INH): Dose-dependent effect
[15]
  Activity: 258.35 bpm
[16]
  Time: 272.57 ms
[17]
  Activity: 257.71 bpm
[18]
  Time: 47.9 ms
hERG (KCNH2)
  inhibition at 50 µM: 83%
Plasmodium falciparum [19]
  IC50: < 1000 nM
[20]
  Activity: Dose-dependent effect
[21]
  Time: 80.93 ms
[22]
  Time: 15.8 ms
Plasmodium falciparum [23]
  IC50: < 1000 nM
[24]
  Time: 17.46 ms
[25]
  Time: 42.29 ms
[26]
  Time: 82.1 ms
[27]
  Activity: Non-Toxic
Plasmodium falciparum [3]
  IC50: 2300 nM
[28]
  Time: 67.5 ms
[29]
  Time: 80.99 ms
Plasmodium falciparum [4]
  IC50: 1200 nM
[30]
  Time: 232.48 ms
[31]
  Activity: 256.15 bpm
Plasmodium falciparum [32]
  IC50: < 1000 nM

## FC(F)(F)c1ccc(-c2cccc(CNCC3CCNCC3)n2)cc1
Plasmodium falciparum [1]
  IC50: 460 nM
Plasmodium falciparum [3]
  IC50: 3400 nM
Plasmodium falciparum [4]
  IC50: 4000 nM

## Clc1ccccc1-c1ccc(CNCC2CCNCC2)o1
Plasmodium falciparum [1]
  IC50: 2100 nM
Plasmodium falciparum [3]
  IC50: 4300 nM
Plasmodium falciparum [4]
  IC50: 5900 nM

## c1ccc(-c2ccc(CNCC3CCNCC3)o2)cc1
Plasmodium falciparum [1]
  IC50: 3500 nM
Plasmodium falciparum [3]
  IC50: 9100 nM
Plasmodium falciparum [4]
  IC50: 8600 nM

## COc1ccccc1-c1ccc(CNCC2CCNCC2)o1
Plasmodium falciparum [1]
  IC50: 10000 nM
[2]
  CC50 at 24 h: 53000 nM
Plasmodium falciparum [3]
  IC50: > 15000 nM
Plasmodium falciparum [4]
  IC50: 11800 nM

## Clc1ccc(-c2ccc(CNCC3CCNCC3)s2)c(Br)c1
Plasmodium falciparum [33]
  IC50: 420 nM
Plasmodium falciparum [1]
  IC50: 530 nM
[2]
  CC50 at 24 h: < 5000 nM
Plasmodium falciparum [3]
  IC50: 1400 nM
Plasmodium falciparum [4]
  IC50: 830 nM
Plasmodium falciparum [34]
  IC50: 28 nM
